Source: ChEMBL document CHEMBL3259614, “Design, synthesis, and structure-activity relationship studies of novel fused heterocycles-linked triazoles with good activity and water solubility” (J Med Chem, 2014)
Values after ≈ are worked out from the molar mass of the structure shown.

How the values were obtained:
Cryptococcus neoformans [1] = assay: Ratio of ravuconazole MIC to compound MIC for Cryptococcus neoformans 32609 after 72 hrs by serial dilution method; type: functional
Candida albicans [2] = assay: Antimicrobial activity against fluconazole-resistant Candida albicans J38 after 24 hrs by serial dilution method; type: functional; conditions: J38, 24 h
In short: (§1)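 Broth serial-dilution MIC in 96-well plates following NCCLS guidance. Compounds were dissolved in DMSO and serially diluted in growth medium. Clinical isolates came from a hospital collection. […] C. parapsilosis ATCC 22019 served as the quality-control strain in each assay.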

Candida albicans [3] = assay: Ratio of fluconazole MIC to compound MIC for fluconazole-resistant Candida albicans 103 after 24 hrs by serial dilution method; type: functional
Candida parapsilosis [4] = assay: Ratio of voriconazole MIC to compound MIC for Candida parapsilosis 22019 after 24 hrs by serial dilution method; type: functional
Candida albicans [5] = assay: Antimicrobial activity against fluconazole-resistant Candida albicans 103 after 24 hrs by serial dilution method; type: functional; conditions: Candida albicans, 103, 24 h; in short: as §1
Candida albicans [6] = assay: Antimicrobial activity against fluconazole-resistant Candida albicans 100 after 24 hrs by serial dilution method; type: functional; conditions: Candida albicans, 100, 24 h; in short: as §1
Candida albicans [7] = assay: Ratio of fluconazole MIC to compound MIC for fluconazole-resistant Candida albicans 100 after 24 hrs by serial dilution method; type: functional
Candida parapsilosis [8] = assay: Antimicrobial activity against Candida parapsilosis 22019 after 24 hrs by serial dilution method; type: functional; conditions: Lodderomyces parapsilosis, 22019, 24 h
In short: (§2)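 Broth serial dilution MIC in 96-well plates following NCCLS/CLSI methods. Compounds were dissolved in DMSO and serially diluted in growth medium, with incubation at 35 °C. […] C. parapsilosis 22019 served as the quality-control strain in each assay.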

Candida parapsilosis [9] = assay: Ratio of ravuconazole MIC to compound MIC for Candida parapsilosis 22019 after 24 hrs by serial dilution method; type: functional
Candida albicans [10] = assay: Ratio of fluconazole MIC to compound MIC for fluconazole-resistant Candida albicans J18 after 24 hrs by serial dilution method; type: functional
Candida albicans [11] = assay: Antimicrobial activity against fluconazole-resistant Candida albicans J18 after 24 hrs by serial dilution method; type: functional; conditions: J18, 24 h; in short: as §1
Nakaseomyces glabratus [12] = assay: Ratio of voriconazole MIC to compound MIC for Candida glabrata 537 after 24 hrs by serial dilution method; type: functional
Nakaseomyces glabratus [13] = assay: Ratio of ravuconazole MIC to compound MIC for Candida glabrata 537 after 24 hrs by serial dilution method; type: functional
Candida albicans [14] = assay: Antimicrobial activity against Candida albicans SC5314 after 24 hrs by serial dilution method; type: functional; conditions: SC5314, 24 h; in short: as §2
Aspergillus fumigatus = assay: Antimicrobial activity against Aspergillus fumigatus 7544 after 48 hrs by serial dilution method; type: functional; conditions: Aspergillus fumigatus, 7544, 48 h; in short: as §2
Candida albicans [15] = assay: Antimicrobial activity against fluconazole-resistant Candida albicans J28 after 24 hrs by serial dilution method; type: functional; conditions: J28, 24 h; in short: as §1
Candida albicans [16] = assay: Antimicrobial activity against Candida albicans Y0109 after 24 hrs by serial dilution method; type: functional; conditions: Y0109, 24 h; in short: as §2
Cryptococcus neoformans [17] = assay: Antimicrobial activity against Cryptococcus neoformans 32609 after 72 hrs by serial dilution method; type: functional; conditions: Cryptococcus neoformans, 32609, 72 h; in short: as §2
Cryptococcus neoformans [18] = assay: Ratio of voriconazole MIC to compound MIC for Cryptococcus neoformans 32609 after 72 hrs by serial dilution method; type: functional
Nakaseomyces glabratus [19] = assay: Antimicrobial activity against Candida glabrata 537 after 24 hrs by serial dilution method; type: functional; conditions: Nakaseomyces glabratus, 537, 24 h; in short: as §2
Candida albicans [20] = assay: Antimicrobial activity against Candida albicans SC5314 infected in ICR mouse assessed as mean survival days at 0.32 mg/kg, po qd for 5 days starting 2 hrs post infection (reference value: 5.2 +/- 2.35 days starting 2 hrs post infection); type: functional
[21] = Intrinsic clearance in Sprague-Dawley rat liver microsomes assessed per mg protein at 0.1 uM by LC/MS/MS analysis; type: ADME
In short: (§3)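 Male Sprague−Dawley rat liver microsomes (0.33 mg/mL protein) in 0.1 M Tris-HCl pH 7.4 with 5 mM MgCl₂ and 1 mM NADPH. Compound at a final 0.1 μM (0.01% DMSO, 0.005% BSA), incubated at 37 °C. Samples taken at 0, 7, 17, 30 and 60 min were quenched in methanol, and parent compound was measured by LC/MS/MS. t1/2 and Clint were then calculated.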

Candida albicans [22] = assay: Antimicrobial activity against Candida albicans SC5314 infected in ICR mouse assessed as mean survival days at 10 mg/kg, po qd for 5 days starting 2 hrs post infection (reference value: 5.2 +/- 2.35 days starting 2 hrs post infection); type: functional
Candida albicans [23] = assay: Antimicrobial activity against Candida albicans SC5314 infected in ICR mouse assessed as mean survival days at 1 mg/kg, po qd for 5 days starting 2 hrs post infection (reference value: 5.2 +/- 2.35 days starting 2 hrs post infection); type: functional
Candida albicans [24] = assay: Antimicrobial activity against fluconazole-resistant Candida albicans 103 infected in ICR mouse assessed as mean survival days at 10 mg/kg, po qd for 5 days starting 2 hrs post infection (reference value: 1.5 +/- 0.53 days); type: functional
Candida albicans [25] = assay: Antimicrobial activity against fluconazole-resistant Candida albicans 103 infected in ICR mouse assessed as mean survival days at 0.32 mg/kg, po qd for 5 days starting 2 hrs post infection (reference value: 1.5 +/- 0.53 days); type: functional
[26] = AUC (0 to infinity) in Sprague-Dawley rat at 3 mg/kg, iv; type: ADME, organism-based; set-up: time infinity, dose 3 mg/kg, route intravenous; conditions: plasma
In short: (§4)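 Male Sprague−Dawley rats (200−250 g), seven per group, dosed orally at 10 mg/kg or intravenously at 3 or 5 mg/kg in 5% DMSO + 5% Tween 80 in 90% saline. Serial retrobulbar blood samples were quantified by LC-MS. Parameters were derived from mean plasma concentrations by noncompartmental analysis. For the disulfate salt, values are based on the active free base measured.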

[27] = AUC (0 to infinity) in Sprague-Dawley rat at 10 mg/kg, po; type: ADME, organism-based; set-up: time infinity, dose 10 mg/kg, route oral; conditions: plasma; in short: as §4
[28] = Clearance in Sprague-Dawley rat at 3 mg/kg, iv; type: ADME, organism-based; set-up: dose 3 mg/kg, route intravenous; conditions: in vivo; in short: as §4
[29] = Aqueous solubility of the compound in hydrochloric acid solution at pH 1.2; type: physicochemical
In short: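 Excess solid was stirred for 3 h in pH 1.2 hydrochloric acid or pH 7.4 phosphate buffer, then filtered through 0.45 μm. Absorbance at the UV maximum was compared with a methanol standard, C′ = A′C/A, with values reported in mg/mL. Determined at 30 °C; mean ± SD, n = 3.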

[30] = Tmax in Sprague-Dawley rat at 10 mg/kg, po; type: ADME, organism-based; set-up: dose 10 mg/kg, route oral; conditions: in vivo; in short: as §4
[31] = Half life in Sprague-Dawley rat at 3 mg/kg, iv; type: ADME, organism-based; set-up: dose 3 mg/kg, route intravenous; conditions: in vivo; in short: as §4
[32] = Elimination half life in Sprague-Dawley rat liver microsomes at 0.1 uM by LC/MS/MS analysis; type: ADME; conditions: read-out: beta t1/2; in short: as §3
[33] = Half life in Sprague-Dawley rat at 10 mg/kg, po; type: ADME, organism-based; set-up: dose 10 mg/kg, route oral; conditions: in vivo; in short: as §4
Candida albicans [34] = assay: Antimicrobial activity against fluconazole-resistant Candida albicans 103 infected in ICR mouse assessed as mean survival days at 3.2 mg/kg, po qd for 5 days starting 2 hrs post infection (reference value: 1.5 +/- 0.53 days); type: functional
[35] = Cmax in Sprague-Dawley rat at 10 mg/kg, po; type: ADME, organism-based; set-up: dose 10 mg/kg, route oral; conditions: in vivo; in short: as §4
Candida albicans [36] = assay: Antimicrobial activity against Candida albicans SC5314 infected in ICR mouse assessed as mean survival days at 3.2 mg/kg, po qd for 5 days starting 2 hrs post infection (reference value: 5.2 +/- 2.35 days starting 2 hrs post infection); type: functional
[37] = Oral bioavailability in Sprague-Dawley rat at 10 mg/kg; type: ADME, organism-based; conditions: in vivo; in short: as §4
Candida albicans [38] = assay: Antimicrobial activity against fluconazole-resistant Candida albicans 103 infected in ICR mouse assessed as mean survival days at 1 mg/kg, po qd for 5 days starting 2 hrs post infection (reference value: 1.5 +/- 0.53 days); type: functional
[39] = biological target: Voltage-gated inwardly rectifying potassium channel KCNH2 (Homo sapiens, UniProt Q12809); assay: Inhibition of human ERG expressed in CHO cells by whole-cell patch clamp assay; type: cell-based
Candida albicans [40] = assay: Antimicrobial activity against Candida albicans SC5314 infected in ICR mouse assessed as mean survival days at 1 mg/kg, iv qd for 5 days starting 2 hrs post infection (reference value: 9.0 +/- 0.67 days); type: functional
Candida albicans [41] = assay: Antimicrobial activity against Candida albicans SC5314 infected in ICR mouse assessed as mean survival days at 0.32 mg/kg, iv qd for 5 days starting 2 hrs post infection (reference value: 9.0 +/- 0.67 days); type: functional
Candida albicans [42] = assay: Antimicrobial activity against Candida albicans SC5314 infected in ICR mouse assessed as mean survival days at 3.2 mg/kg, iv qd for 5 days starting 2 hrs post infection (reference value: 9.0 +/- 0.67 days); type: functional
[43] = AUC (0 to infinity) in Sprague-Dawley rat at 5 mg/kg, iv; type: ADME, organism-based; set-up: dose 5 mg/kg, route intravenous, time infinity; conditions: plasma; in short: as §4
[44] = Half life in Sprague-Dawley rat at 5 mg/kg, iv; type: ADME, organism-based; set-up: dose 5 mg/kg, route intravenous; conditions: in vivo; in short: as §4
[45] = Clearance in Sprague-Dawley rat at 5 mg/kg, iv; type: ADME, organism-based; set-up: dose 5 mg/kg, route intravenous; conditions: in vivo; in short: as §4
Candida albicans [46] = assay: Antimicrobial activity against Candida albicans SC5314 infected in ICR mouse assessed as mean survival days at 10 mg/kg, iv qd for 5 days starting 2 hrs post infection (reference value: 9.0 +/- 0.67 days); type: functional
Hepatocyte = assay: Cytotoxicity against rat hepatocytes assessed as reduction in survival rate at 5 to 40 uM after 48 hrs by SRB assay; type: cell-based

Voltage-gated inwardly rectifying potassium channel KCNH2, sequence (Q12809 whole entry): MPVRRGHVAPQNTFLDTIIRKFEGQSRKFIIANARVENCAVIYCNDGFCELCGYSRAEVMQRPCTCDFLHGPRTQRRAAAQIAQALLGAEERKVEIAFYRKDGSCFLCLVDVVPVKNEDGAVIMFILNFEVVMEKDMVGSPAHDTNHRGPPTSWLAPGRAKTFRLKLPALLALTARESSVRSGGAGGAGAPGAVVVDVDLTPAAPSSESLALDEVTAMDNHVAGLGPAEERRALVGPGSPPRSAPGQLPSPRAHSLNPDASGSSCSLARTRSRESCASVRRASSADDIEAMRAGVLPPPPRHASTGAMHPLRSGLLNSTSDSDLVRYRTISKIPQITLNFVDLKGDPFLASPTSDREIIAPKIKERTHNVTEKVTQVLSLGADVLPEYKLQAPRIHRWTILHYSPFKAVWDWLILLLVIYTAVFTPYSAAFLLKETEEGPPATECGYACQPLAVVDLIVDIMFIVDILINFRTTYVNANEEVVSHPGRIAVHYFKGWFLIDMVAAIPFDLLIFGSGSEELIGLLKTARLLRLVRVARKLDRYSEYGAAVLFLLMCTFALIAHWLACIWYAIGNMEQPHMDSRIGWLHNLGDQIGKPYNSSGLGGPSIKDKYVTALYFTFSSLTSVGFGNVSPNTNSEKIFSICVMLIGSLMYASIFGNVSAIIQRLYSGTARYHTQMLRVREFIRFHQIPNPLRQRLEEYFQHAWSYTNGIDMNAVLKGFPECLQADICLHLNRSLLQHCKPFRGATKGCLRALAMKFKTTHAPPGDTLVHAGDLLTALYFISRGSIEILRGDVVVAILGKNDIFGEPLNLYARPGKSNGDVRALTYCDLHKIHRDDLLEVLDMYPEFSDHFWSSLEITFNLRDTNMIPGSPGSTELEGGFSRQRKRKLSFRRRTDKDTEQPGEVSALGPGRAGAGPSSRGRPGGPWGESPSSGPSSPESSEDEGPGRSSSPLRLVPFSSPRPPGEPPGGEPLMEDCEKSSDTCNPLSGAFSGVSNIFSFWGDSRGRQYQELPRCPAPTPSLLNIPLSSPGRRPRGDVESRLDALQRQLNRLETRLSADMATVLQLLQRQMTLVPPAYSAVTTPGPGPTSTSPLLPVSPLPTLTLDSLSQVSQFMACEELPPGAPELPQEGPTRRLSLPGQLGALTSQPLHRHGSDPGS

SMILES | MIC (Candida albicans [2]) | MIC (Candida albicans [5]) | MIC (Candida albicans [6]) | MIC (Candida parapsilosis [8]) | MIC (Candida albicans [11]) | MIC (Candida albicans [14]) | MIC (Aspergillus fumigatus) | MIC (Candida albicans [15]) | MIC (Candida albicans [16]) | MIC (Cryptococcus neoformans [17]) | MIC (Nakaseomyces glabratus [19]) | microsomal CLint at 0.1 µM [21] | AUC(0-inf) [27] | Tmax [30] | half-life at 0.1 µM [32] | half-life [33] | Cmax [35] | bioavailability [37] | also measured
C[C@@H](N1CCn2cc(-c3ccccc3)nc2C1)[C@](O)(Cn1cncn1)c1ccc(F)cc1F | 0.125 µg/mL (≈ 0.277 µM) | > 32 µg/mL | > 32 µg/mL | 0.0625 µg/mL (≈ 0.139 µM) | > 32 µg/mL | 0.0625 µg/mL (≈ 0.139 µM) | 16 µg/mL (≈ 35.5 µM) | 0.5 µg/mL (≈ 1.11 µM) | 0.0625 µg/mL (≈ 0.139 µM) | 0.0312 µg/mL (≈ 0.0694 µM) | 0.0312 µg/mL (≈ 0.0694 µM) |  |  |  |  |  |  |  | Ratio (Cryptococcus neoformans [1]): 2; Ratio (Candida albicans [3]): 16; Ratio (Candida parapsilosis [4]): 2; Ratio (Candida albicans [7]): 16; Ratio (Candida parapsilosis [9]): 2; Ratio (Candida albicans [10]): 16; Ratio (Nakaseomyces glabratus [12]): 2; Ratio (Nakaseomyces glabratus [13]): 2; Ratio (Cryptococcus neoformans [18]): 2
C[C@@H](N1CCn2nc(-c3ccc(C#N)nc3)nc2C1)[C@](O)(Cn1cncn1)c1ccc(F)cc1F | ≤ 0.0312 µg/mL | > 16 µg/mL | 8 µg/mL (≈ 16.8 µM) | 0.0156 µg/mL (≈ 0.0327 µM) | > 16 µg/mL | 0.0156 µg/mL (≈ 0.0327 µM) | 1 µg/mL (≈ 2.09 µM) | 0.0625 µg/mL (≈ 0.131 µM) | 0.0156 µg/mL (≈ 0.0327 µM) | 0.0078 µg/mL (≈ 0.0163 µM) | 0.0078 µg/mL (≈ 0.0163 µM) | 5 µL/min/mg | 7910 ng·h/mL | 105 min | 430 min | 218 min | 1420 ng/mL | 105% | Survival (Candida albicans [20]): 8 days; Survival (Candida albicans [22]): 18.1 days; Survival (Candida albicans [23]): 12.3 days; Survival (Candida albicans [24]): 8.3 days; Survival (Candida albicans [25]): 1.7 days; AUC(0-inf) [26]: 2240 ng·h/mL; clearance [28]: 22.7 mL/min/kg; solubility [29]: 44 µg/mL (≈ 92.2 µM); half-life [31]: 72 min; Survival (Candida albicans [34]): 3.6 days; Survival (Candida albicans [36]): 14.1 days; Survival (Candida albicans [38]): 2 days; IC50 [39]: > 40 µM
C[C@@H](N1CCc2nc(-c3cncnc3)sc2C1)[C@](O)(Cn1cncn1)c1ccc(F)cc1F.O.O=S(=O)(O)O |  |  |  |  |  |  |  |  |  |  |  | 65 µL/min/mg | 141 ng·h/mL | 15 min | 32.4 min | 27.6 min | 164 ng/mL | 5.8% | Survival (Candida albicans [40]): 7.8 days; Survival (Candida albicans [41]): 8.8 days; Survival (Candida albicans [42]): 9.8 days; AUC(0-inf) [43]: 1190 ng·h/mL; half-life [44]: 25.2 min; clearance [45]: 72.5 mL/min/kg; Survival (Candida albicans [46]): 11.1 days; Activity (Hepatocyte): Non-toxic
